Published values of several laboratories.

With `COc1ncccc1-c1cnn2ccc(N3CCN(C(=O)OC(C)C)CC3)nc12` the remaining binding was 84% (Serine/threonine-protein kinase SBK1 (SBK1, Homo sapiens, UniProt Q52WX2); binding, competition with immobilised ligand; 1 µM).
For `Nc1ncc(-c2nc(N3CCOCC3)nc(N3CCOCC3)n2)c(C(F)F)n1`, the remaining binding was 88% (Cyclin-dependent kinase 3 (CDK3, Homo sapiens, UniProt Q00526); binding, competition with immobilised ligand; 10 µM).
`COc1cc(Nc2ncc(F)c(Nc3ccc4c(n3)NC(=O)C(C)(C)O4)n2)cc(OC)c1OC` gave an inhibition of 48% (Serine/threonine-protein kinase 38-like (STK38L, Homo sapiens, UniProt Q9Y2H1); binding; 10 µM).
`CCN(CC)CCCC[C@H](NC(=O)[C@H](CC(C)C)NC(=O)[C@H](C)NC(=O)[C@H](Cc1ccccc1)NC(=O)c1ccc(C(C)(C)C)cc1)C(=O)N[C@@H](CO)C(=O)OC` gave a ΔTm of -0.15 °C (Protein polybromo-1, bromodomain (PBRM1, Homo sapiens, UniProt Q86U86); thermal stability, DSF; 25 µM).
For `C=C=CCN`, the kinact/KI was 9220 M⁻¹ s⁻¹ (Primary amine oxidase, liver isozyme (Bos taurus, UniProt Q29437); enzyme activity, inhibitor, fluorescence).
The inhibition of `C#Cc1n[nH]c2c(-c3cn([C@@H](C)c4ccccn4)c(=O)[nH]c3=O)cc(F)cc12` is reported as 0.2% (Serine/threonine-protein kinase PAK 4 (PAK4, Homo sapiens, UniProt O96013); enzyme activity, inhibitor; 0.1 µM).
`C[C@H](C(=O)N[C@H]1COc2ccccc2[C@@H]1S(C)(=O)=O)c1ccc(F)cc1` gave an inhibition of -12% (Beta-3 adrenergic receptor (ADRB3, Homo sapiens, UniProt P13945); cell-free assay; 10 µM).
With `O=c1ccc2ccc3occc3c2o1` the activity vs control was 95.2% (Aldehyde dehydrogenase, mitochondrial (ALDH2, Homo sapiens, UniProt P05091); enzyme activity, inhibitor, absorbance; 10 µM).
The Dmax of `CC1CCCN(c2ncc(Cl)c(Nc3ccc4c(c3)n(CCC(C)(C)O)c(=O)n4C)n2)C1` (centres unmarked) is reported as 85% (B-cell lymphoma 6 protein (BCL6, Homo sapiens, UniProt P41182); protein level, degrader; SU-DHL-4).
With `C#Cc1n[nH]c2c(-c3cn([C@@H](C)c4ccccc4)c(=O)[nH]c3=O)cc(F)cc12` the inhibition was -1.8% (Serine/threonine-protein kinase Sgk1 (SGK1, Homo sapiens, UniProt O00141); enzyme activity, inhibitor; 0.1 µM).
The remaining binding of `Cc1nn(C)cc1-c1nc2c(N3CCN(Cc4ccc(Cl)cc4)CC3)c(Cl)cnc2[nH]1` is reported as 100% (Tyrosine-protein kinase Tec (TEC, Homo sapiens, UniProt P42680); binding, competition with immobilised ligand; 1 µM).
